Measurements from publication PMC13170702 (Nuclear medicine and biology, 2025).

Test: organ radiation dose estimates, OLINDA 2.0, ICRP-103
Assay type: in vivo, human
In short: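 Whole-body PET-MR ran as nine scans to 214 min. Organ VOIs were drawn in AMIDE, giving decay-corrected %IA per VOI; remainder = whole body minus measured organs. TIACs came from the EXM exponential model (OLINDA 1.1). Per-participant organ doses were computed in OLINDA 2.0 with 73 kg adult male or 60 kg female models. Effective dose (mSv) = organ absorbed doses × ICRP-103 tissue weighting factors.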

Effective dose (whole body) (F1 (189 MBq)): 4.54 mSv
Estimated absorbed dose, Adrenals (F1 (189 MBq)): 5.94 mGy
Estimated absorbed dose, Brain (F1 (189 MBq)): 3.21 mGy
Estimated absorbed dose, Breasts (F1 (189 MBq)): 1.71 mGy
Estimated absorbed dose, Colon, left (F1 (189 MBq)): 2.85 mGy
Estimated absorbed dose, Colon, right (F1 (189 MBq)): 2.77 mGy
Estimated absorbed dose, Esophagus (F1 (189 MBq)): 2.98 mGy
Estimated absorbed dose, Eyes (F1 (189 MBq)): 1.59 mGy
Estimated absorbed dose, Gallbladder wall (F1 (189 MBq)): 5.09 mGy
Estimated absorbed dose, Heart wall (F1 (189 MBq)): 4.40 mGy
Estimated absorbed dose, Kidneys (F1 (189 MBq)): 32.6 mGy
Estimated absorbed dose, Liver (F1 (189 MBq)): 8.25 mGy
Estimated absorbed dose, Lungs (F1 (189 MBq)): 10.2 mGy
Estimated absorbed dose, Osteogenic cells (F1 (189 MBq)): 1.77 mGy
Estimated absorbed dose, Ovaries (F1 (189 MBq)): 2.77 mGy
Estimated absorbed dose, Pancreas (F1 (189 MBq)): 5.49 mGy
Estimated absorbed dose, Rectum (F1 (189 MBq)): 3.34 mGy
Estimated absorbed dose, Red marrow (F1 (189 MBq)): 2.26 mGy
Estimated absorbed dose, Salivary glands (F1 (189 MBq)): 1.69 mGy
Estimated absorbed dose, Small intestine (F1 (189 MBq)): 7.43 mGy
Estimated absorbed dose, Spleen (F1 (189 MBq)): 10.1 mGy
Estimated absorbed dose, Stomach wall (F1 (189 MBq)): 3.08 mGy
Estimated absorbed dose, Thymus (F1 (189 MBq)): 7.59 mGy
Estimated absorbed dose, Thyroid (F1 (189 MBq)): 2.36 mGy
Estimated absorbed dose, Urinary bladder wall (F1 (189 MBq)): 16.2 mGy
Estimated absorbed dose, Uterus (F1 (189 MBq)): 4.55 mGy
Effective dose (whole body) (F2, no voiding (355 MBq)): 9.27 mSv
Estimated absorbed dose, Adrenals (F2, no voiding (355 MBq)): 11.7 mGy
Estimated absorbed dose, Brain (F2, no voiding (355 MBq)): 5.33 mGy
Estimated absorbed dose, Breasts (F2, no voiding (355 MBq)): 2.78 mGy
Estimated absorbed dose, Colon, left (F2, no voiding (355 MBq)): 4.83 mGy
Estimated absorbed dose, Colon, right (F2, no voiding (355 MBq)): 4.76 mGy
Estimated absorbed dose, Esophagus (F2, no voiding (355 MBq)): 5.40 mGy
Estimated absorbed dose, Eyes (F2, no voiding (355 MBq)): 2.43 mGy
Estimated absorbed dose, Gallbladder wall (F2, no voiding (355 MBq)): 9.31 mGy
Estimated absorbed dose, Heart wall (F2, no voiding (355 MBq)): 6.93 mGy
Estimated absorbed dose, Kidneys (F2, no voiding (355 MBq)): 93.4 mGy
Estimated absorbed dose, Liver (F2, no voiding (355 MBq)): 15.5 mGy
Estimated absorbed dose, Lungs (F2, no voiding (355 MBq)): 21.1 mGy
Estimated absorbed dose, Osteogenic cells (F2, no voiding (355 MBq)): 2.97 mGy
Estimated absorbed dose, Ovaries (F2, no voiding (355 MBq)): 5.90 mGy
Estimated absorbed dose, Pancreas (F2, no voiding (355 MBq)): 7.60 mGy
Estimated absorbed dose, Rectum (F2, no voiding (355 MBq)): 7.07 mGy
Estimated absorbed dose, Red marrow (F2, no voiding (355 MBq)): 4.01 mGy
Estimated absorbed dose, Salivary glands (F2, no voiding (355 MBq)): 2.62 mGy
Estimated absorbed dose, Small intestine (F2, no voiding (355 MBq)): 9.87 mGy
Estimated absorbed dose, Spleen (F2, no voiding (355 MBq)): 7.49 mGy
Estimated absorbed dose, Stomach wall (F2, no voiding (355 MBq)): 5.08 mGy
Estimated absorbed dose, Thymus (F2, no voiding (355 MBq)): 8.99 mGy
Estimated absorbed dose, Thyroid (F2, no voiding (355 MBq)): 17.5 mGy
Estimated absorbed dose, Urinary bladder wall (F2, no voiding (355 MBq)): 28.7 mGy
Estimated absorbed dose, Uterus (F2, no voiding (355 MBq)): 47.6 mGy
Effective dose (whole body) (F3 (117 MBq)): 2.27 mSv
Estimated absorbed dose, Adrenals (F3 (117 MBq)): 3.65 mGy
Estimated absorbed dose, Brain (F3 (117 MBq)): 1.52 mGy
Estimated absorbed dose, Breasts (F3 (117 MBq)): 1.09 mGy
Estimated absorbed dose, Colon, left (F3 (117 MBq)): 1.77 mGy
Estimated absorbed dose, Colon, right (F3 (117 MBq)): 1.81 mGy
Estimated absorbed dose, Esophagus (F3 (117 MBq)): 1.78 mGy
Estimated absorbed dose, Eyes (F3 (117 MBq)): 1.01 mGy
Estimated absorbed dose, Gallbladder wall (F3 (117 MBq)): 3.38 mGy
Estimated absorbed dose, Heart wall (F3 (117 MBq)): 2.27 mGy
Estimated absorbed dose, Kidneys (F3 (117 MBq)): 21.4 mGy
Estimated absorbed dose, Liver (F3 (117 MBq)): 6.07 mGy
Estimated absorbed dose, Lungs (F3 (117 MBq)): 4.63 mGy
Estimated absorbed dose, Osteogenic cells (F3 (117 MBq)): 1.11 mGy
Estimated absorbed dose, Ovaries (F3 (117 MBq)): 1.54 mGy
Estimated absorbed dose, Pancreas (F3 (117 MBq)): 2.79 mGy
Estimated absorbed dose, Rectum (F3 (117 MBq)): 1.46 mGy
Estimated absorbed dose, Red marrow (F3 (117 MBq)): 1.39 mGy
Estimated absorbed dose, Salivary glands (F3 (117 MBq)): 1.09 mGy
Estimated absorbed dose, Small intestine (F3 (117 MBq)): 3.98 mGy
Estimated absorbed dose, Spleen (F3 (117 MBq)): 3.58 mGy
Estimated absorbed dose, Stomach wall (F3 (117 MBq)): 1.87 mGy
Estimated absorbed dose, Thymus (F3 (117 MBq)): 2.50 mGy
Estimated absorbed dose, Thyroid (F3 (117 MBq)): 2.20 mGy
Estimated absorbed dose, Urinary bladder wall (F3 (117 MBq)): 1.54 mGy
Estimated absorbed dose, Uterus (F3 (117 MBq)): 3.86 mGy
Effective dose (whole body) (F4 (167 MBq)): 3.28 mSv
Estimated absorbed dose, Adrenals (F4 (167 MBq)): 4.53 mGy
Estimated absorbed dose, Brain (F4 (167 MBq)): 2.64 mGy
Estimated absorbed dose, Breasts (F4 (167 MBq)): 1.41 mGy
Estimated absorbed dose, Colon, left (F4 (167 MBq)): 2.41 mGy
Estimated absorbed dose, Colon, right (F4 (167 MBq)): 2.41 mGy
Estimated absorbed dose, Esophagus (F4 (167 MBq)): 2.41 mGy
Estimated absorbed dose, Eyes (F4 (167 MBq)): 1.33 mGy
Estimated absorbed dose, Gallbladder wall (F4 (167 MBq)): 3.61 mGy
Estimated absorbed dose, Heart wall (F4 (167 MBq)): 4.15 mGy
Estimated absorbed dose, Kidneys (F4 (167 MBq)): 28.1 mGy
Estimated absorbed dose, Liver (F4 (167 MBq)): 6.74 mGy
Estimated absorbed dose, Lungs (F4 (167 MBq)): 7.74 mGy
Estimated absorbed dose, Osteogenic cells (F4 (167 MBq)): 1.45 mGy
Estimated absorbed dose, Ovaries (F4 (167 MBq)): 2.17 mGy
Estimated absorbed dose, Pancreas (F4 (167 MBq)): 3.86 mGy
Estimated absorbed dose, Rectum (F4 (167 MBq)): 2.14 mGy
Estimated absorbed dose, Red marrow (F4 (167 MBq)): 1.84 mGy
Estimated absorbed dose, Salivary glands (F4 (167 MBq)): 1.41 mGy
Estimated absorbed dose, Small intestine (F4 (167 MBq)): 8.53 mGy
Estimated absorbed dose, Spleen (F4 (167 MBq)): 3.75 mGy
Estimated absorbed dose, Stomach wall (F4 (167 MBq)): 2.46 mGy
Estimated absorbed dose, Thymus (F4 (167 MBq)): 4.47 mGy
Estimated absorbed dose, Thyroid (F4 (167 MBq)): 2.53 mGy
Estimated absorbed dose, Urinary bladder wall (F4 (167 MBq)): 4.45 mGy
Estimated absorbed dose, Uterus (F4 (167 MBq)): 6.39 mGy
Effective dose (whole body) (Female n=4, mean±SD): 0.0223±0.0033 mSv/MBq
Estimated dose, Adrenals (Female n=4, mean±SD): 0.0307±0.0025 mGy/MBq
Estimated dose, Brain (Female n=4, mean±SD): 0.0152±0.0017 mGy/MBq
Estimated dose, Breasts (Female n=4, mean±SD): 0.00866±0.00067 mGy/MBq
Estimated dose, Esophagus (Female n=4, mean±SD): 0.0152±0.0006 mGy/MBq
Estimated dose, Eyes (Female n=4, mean±SD): 0.00797±0.00081 mGy/MBq
Estimated dose, Gallbladder wall (Female n=4, mean±SD): 0.0259±0.0031 mGy/MBq
Estimated dose, Heart wall (Female n=4, mean±SD): 0.0218±0.0027 mGy/MBq
Estimated dose, Kidneys (Female n=4, mean±SD): 0.197±0.045 mGy/MBq
Estimated dose, Left colon (Female n=4, mean±SD): 0.0146±0.0007 mGy/MBq
Estimated dose, Liver (Female n=4, mean±SD): 0.0449±0.0049 mGy/MBq
Estimated dose, Lungs (Female n=4, mean±SD): 0.0499±0.0088 mGy/MBq
Estimated dose, Osteogenic cells (Female n=4, mean±SD): 0.00899±0.00054 mGy/MBq
Estimated dose, Ovaries (Female n=4, mean±SD): 0.0144±0.0017 mGy/MBq
Estimated dose, Pancreas (Female n=4, mean±SD): 0.0244±0.0033 mGy/MBq
Estimated dose, Rectum (Female n=4, mean±SD): 0.0157±0.0037 mGy/MBq
Estimated dose, Red marrow (Female n=4, mean±SD): 0.0116±0.0005 mGy/MBq
Estimated dose, Right colon (Female n=4, mean±SD): 0.0145±0.0009 mGy/MBq
Estimated dose, Salivary Glands (Female n=4, mean±SD): 0.0085±0.0008 mGy/MBq
Estimated dose, Small intestine (Female n=4, mean±SD): 0.0381±0.0098 mGy/MBq
Estimated dose, Spleen (Female n=4, mean±SD): 0.0319±0.0150 mGy/MBq
Estimated dose, Stomach wall (Female n=4, mean±SD): 0.0153±0.0010 mGy/MBq
Estimated dose, Thymus (Female n=4, mean±SD): 0.0284±0.0082 mGy/MBq
Structure (SMILES): COC(=O)[C@@H](N)CC(=O)Nc1ccc2c(c1)Cc1cc([18F])ccc1-2 [[^18F]RP-115, methyl N^4-(7-[^18F]fluoro-9H-fluoren-2-yl)asparaginate]
